According to ChEMBL document CHEMBL1152250, “Novel and orally active 5-(1,3,4-oxadiazol-2-yl)pyrimidine derivatives as selective FLT3 inhibitors” (Bioorg Med Chem Lett, 2008):

Legend:
MOLM-13 [1] = assay: Antiproliferative activity against human MOLM13 cells after 72 hrs by WST-1 assay; assay type: functional; details: MOLM-13, 72 h
How it was run: (§1)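 Cells kept in RPMI1640 with 10% heat-inactivated FBS, 1% penicillin and 1% streptomycin, seeded in 96-well plates and exposed to test compounds for 72 h. Viability read with WST-1 reagent. GI50 is the mean ± SEM of three experiments.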

Liver microsomes = assay: Metabolic stability in human liver microsomes assessed as intrinsic clearance; assay type: ADME, Microsome
How it was run: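 Pooled human liver microsomes (0.2 mg protein/mL) with test compound at 0.1 or 1 μmol/L, 5 mmol/L NADPH, 100 mmol/L phosphate buffer pH 7.4, 6 mmol/L MgCl2 and 0.1 mmol/L EDTA. Cosolvent was DMSO (0.01 or 0.001 vol%) or methanol (1 vol%). Incubated at 37 °C for a fixed time, n = 1 or 2. Stopped with CH3CN containing internal standard and analysed by LC-MS or LC-MS/MS. Intrinsic clearance calculated from percent remaining.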

Mus musculus [2] = assay: Toxicity to human MOLM13 cells xenografted SCID mouse assessed as mortality at 50 mg/kg, po bid after 5 days; assay type: organism-based, MOLM-13; parameters: dose 50 mg/kg, route oral; details: in vivo, 120 h
How it was run: (§2)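 MOLM-13 cells implanted subcutaneously in SCID mice. Compound given orally twice daily for 5 days at 50, 100 or 200 mg/kg, alongside an untreated control group. Mortality was scored per dose group, together with tumor volume as treated/control ratio and relative to day-0 volume.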

MOLM-13 [3] = assay: Antitumor activity against human MOLM13 cells xenografted in SCID mouse assessed as minimal tumor volume ratio at 50 mg/kg, po bid treated for 5 days measured after 7 days relative to control; assay type: functional
How it was run: (§3)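 SCID mice bearing subcutaneous MOLM-13 xenografts, 5 per group, dosed orally b.i.d. for 5 days. […] is the mean tumour volume ratio, treated to control. Regression is the mean tumour volume relative to the initial volume on day 0. Mortality and body weight were also recorded.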

[4] = biological target: T1, Receptor-type tyrosine-protein kinase FLT3 (Homo sapiens, UniProt P36888); assay: Inhibition of GST-tagged FLT3 by ELISA
T1 sequence (P36888 whole entry): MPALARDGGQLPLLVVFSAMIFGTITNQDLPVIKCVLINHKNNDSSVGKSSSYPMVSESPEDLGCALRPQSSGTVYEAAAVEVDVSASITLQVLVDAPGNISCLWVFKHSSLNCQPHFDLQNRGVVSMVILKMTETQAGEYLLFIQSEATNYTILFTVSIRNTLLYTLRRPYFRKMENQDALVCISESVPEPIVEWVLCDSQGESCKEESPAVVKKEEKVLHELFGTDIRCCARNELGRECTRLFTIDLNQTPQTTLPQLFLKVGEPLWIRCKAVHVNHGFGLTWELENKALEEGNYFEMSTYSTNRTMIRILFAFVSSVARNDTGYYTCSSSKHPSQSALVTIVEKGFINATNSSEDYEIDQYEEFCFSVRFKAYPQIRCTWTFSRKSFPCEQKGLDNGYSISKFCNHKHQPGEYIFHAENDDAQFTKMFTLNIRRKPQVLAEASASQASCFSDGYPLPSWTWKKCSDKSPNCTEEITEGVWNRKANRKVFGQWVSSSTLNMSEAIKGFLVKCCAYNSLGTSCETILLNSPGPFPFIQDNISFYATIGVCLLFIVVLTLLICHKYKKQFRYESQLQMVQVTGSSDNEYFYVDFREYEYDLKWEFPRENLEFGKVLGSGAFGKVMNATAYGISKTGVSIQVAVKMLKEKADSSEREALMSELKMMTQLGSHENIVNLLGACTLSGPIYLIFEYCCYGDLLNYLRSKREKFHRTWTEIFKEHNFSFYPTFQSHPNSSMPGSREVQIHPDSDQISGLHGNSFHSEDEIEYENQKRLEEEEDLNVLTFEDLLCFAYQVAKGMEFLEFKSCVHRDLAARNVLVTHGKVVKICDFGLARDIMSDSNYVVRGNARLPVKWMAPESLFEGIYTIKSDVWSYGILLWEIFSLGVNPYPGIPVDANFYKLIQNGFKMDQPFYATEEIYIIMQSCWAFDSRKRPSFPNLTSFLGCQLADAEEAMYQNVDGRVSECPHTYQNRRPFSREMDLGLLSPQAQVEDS

MOLM-13 [5] = assay: Antitumor activity against human MOLM13 cells xenografted in po dosed SCID mouse assessed as tumor volume ratio administered bid for 5 days; assay type: functional, organism-based; how it was run: as §3
Mus musculus [6] = assay: Toxicity to human MOLM13 cells xenografted SCID mouse assessed as mortality at 100 mg/kg, po bid after 5 days; assay type: organism-based, MOLM-13; parameters: dose 100 mg/kg, route oral; details: in vivo, 120 h; how it was run: as §2
MOLM-13 [7] = assay: Antitumor activity against human MOLM13 cells xenografted in SCID mouse assessed as minimal regressive tumor volume ratio at 50 mg/kg, po bid treated for 5 days measured after 7 days relative to control; assay type: functional; how it was run: as §3
[8] = Antiproliferative activity against human HMC1 cells expressing FLT3-delta599 mutant after 72 hrs by WST-1 assay; assay type: functional; details: HMC1, 72 h; how it was run: as §1
MOLM-13 [9] = assay: Antitumor activity against human MOLM13 cells xenografted in SCID mouse assessed as minimal tumor volume ratio at 100 mg/kg, po bid treated for 5 days measured after 7 days relative to control; assay type: functional; how it was run: as §3
[10] = Antiproliferative activity against human HMC1 cells expressing FLT-D835Y mutant after 72 hrs by WST-1 assay; assay type: functional; details: HMC1, 72 h; how it was run: as §1
MOLM-13 [11] = assay: Antitumor activity against human MOLM13 cells xenografted in po dosed SCID mouse assessed as regression tumor volume ratio administered bid for 5 days; assay type: functional, organism-based; how it was run: as §3
MOLM-13 [12] = assay: Antitumor activity against human MOLM13 cells xenografted in SCID mouse assessed as minimal regressive tumor volume ratio at 100 mg/kg, po bid treated for 5 days measured after 7 days relative to control; assay type: functional; how it was run: as §3
[13] = Antiproliferative activity against human ML1 cells after 72 hrs by WST-1 assay; assay type: functional; details: ML1, 72 h; how it was run: as §1
Mus musculus [14] = assay: Toxicity to human MOLM13 cells xenografted SCID mouse assessed as body weight loss at 200 mg/kg, po bid after 5 days; assay type: organism-based, MOLM-13; parameters: dose 200 mg/kg, route oral; details: in vivo, 120 h; how it was run: as §3
MOLM-13 [15] = assay: Antitumor activity against human MOLM13 cells xenografted in SCID mouse assessed as minimal regressive tumor volume ratio at 100 mg/kg, po bid treated for 5 days measured after 4 days relative to control; assay type: functional; how it was run: as §3
MOLM-13 [16] = assay: Antitumor activity against human MOLM13 cells xenografted in SCID mouse assessed as minimal regressive tumor volume ratio at 200 mg/kg, po bid treated for 5 days measured after 10 days relative to control; assay type: functional; how it was run: as §3
Mus musculus [17] = assay: Toxicity to human MOLM13 cells xenografted SCID mouse assessed as mortality at 200 mg/kg, po bid after 5 days; assay type: organism-based, MOLM-13; parameters: dose 200 mg/kg, route oral; details: in vivo, 120 h; how it was run: as §2
MOLM-13 [18] = assay: Antitumor activity against human MOLM13 cells xenografted in SCID mouse assessed as tumor volume ratio at 200 mg/kg, po bid treated for 5 days measured after 10 days relative to control; assay type: functional; how it was run: as §3
[19] = Metabolic stability in human liver microsomes

GI50 (MOLM-13 [1]) [nM]	clearance (Liver microsomes) [mL/min/kg]	Structure (SMILES)	further results
43	167	CCCNc1nc(NCCc2ccncc2)ncc1-c1nnc(CN2CCOCC2)o1	
43	115	CCCNc1nc(NCCc2ccncc2)ncc1-c1nnc(CN2C[C@@H](C)N[C@@H](C)C2)o1	
74	38.3	c1ccc(Nc2nc(NCCc3ccncc3)ncc2-c2nnc(CN3CCNCC3)o2)cc1	
10	267	Oc1cccc(Nc2nc(NCCc3ccncc3)ncc2-c2nnc(C3CC3)o2)c1	IC50 [4]: 34 nM
999		COc1cc(CCNc2ncc(-c3nnc(C4CC4)o3)c(Nc3ccccc3)n2)ccn1	
588		CS(=O)(=O)CCNc1nc(NCCc2ccncc2)ncc1-c1nnc(C2CC2)o1	IC50 [4]: 515 nM
78	50	CCCNc1nc(NCCc2ccncc2)ncc1-c1nnc(CNCCN(C)C)o1	
50	105	c1cc(CCNc2ncc(-c3nnc(CN4CCNCC4)o3)c(NC3CCC3)n2)ccn1	
113	41.7	Oc1cc(CCNc2ncc(-c3nnc(C4CC4)o3)c(Nc3ccccc3)n2)ccn1	
40	317	c1ccc(Nc2nc(NCCc3ccncc3)ncc2-c2nnc(C3CC3)o2)cc1	IC50 [4]: 47 nM
137	367	Cc1cc(CCNc2ncc(-c3nnc(C4CC4)o3)c(Nc3ccccc3)n2)ccn1	
66	137	CCCNc1nc(NCCc2ccncc2)ncc1-c1nnc(CN2CCN(C(C)=O)CC2)o1	
262	1.67	CNc1nc(NCCc2ccncc2)ncc1-c1nnc(CN2CCN(C)CC2)o1	
3.2		Oc1ccc(Nc2nc(NCCc3ccncc3)ncc2-c2nnc(C3CC3)o2)cc1	IC50 [4]: 4.8 nM
		CCCNc1nc(NCCc2cccs2)ncc1-c1nnc(C)o1	IC50 [4]: 373 nM
287	68.3	Nc1ccc(CCNc2ncc(-c3nnc(C4CC4)o3)c(Nc3ccccc3)n2)cc1	

GI50 (MOLM-13 [1]) [nM]	clearance (Liver microsomes) [mL/min/kg]	Structure (SMILES)	further results
74	50	CCCNc1nc(NCCc2ccncc2)ncc1-c1nnc(CN2CCC(N)CC2)o1	
44	85	Oc1ccc(CCNc2ncc(-c3nnc(C4CC4)o3)c(Nc3ccccc3)n2)cc1	
49	25	CC(C)Nc1nc(NCCc2ccncc2)ncc1-c1nnc(CN2CCNCC2)o1	
56	35	CCCNc1nc(NCCc2ccncc2)ncc1-c1nnc(CO)o1	GI50 [8]: 76 nM; GI50 [10]: 116 nM; GI50 [13]: 5960 nM
99	1.67	FCCCNc1nc(NCCc2ccncc2)ncc1-c1nnc(CN2CCNCC2)o1	
775	73.3	c1ccc(Nc2nc(NCCc3ccncn3)ncc2-c2nnc(C3CC3)o2)cc1	
57	50	CCCNc1nc(NCCc2ccncc2)ncc1-c1nnc(CN2CCN(CCO)CC2)o1	
3610	3.33	[O-][n+]1ccc(CCNc2ncc(-c3nnc(C4CC4)o3)c(Nc3ccccc3)n2)cc1	
52	86.7	CN1CCN(Cc2nnc(-c3cnc(NCCc4ccncc4)nc3NCC3CC3)o2)CC1	
123	20	OCCNc1nc(NCCc2ccncc2)ncc1-c1nnc(C2CC2)o1	IC50 [4]: 63 nM
23	183	Cc1ccc(Nc2nc(NCCc3ccncc3)ncc2-c2nnc(C3CC3)o2)cc1	IC50 [4]: 106 nM
263	23.3	CCOc1nc(NCCc2ccncc2)ncc1-c1nnc(C2CC2)o1	IC50 [4]: 80 nM
10000		N#Cc1cc(CCNc2ncc(-c3nnc(C4CC4)o3)c(Nc3ccccc3)n2)ccn1	
40	217	Cc1ccccc1Nc1nc(NCCc2ccncc2)ncc1-c1nnc(C2CC2)o1	IC50 [4]: 134 nM
139	20	CNc1nc(NCCc2ccncc2)ncc1-c1nnc(C2CC2)o1	IC50 [4]: 35 nM
308	11.7	CCCOc1nc(NCCc2ccncc2)ncc1-c1nnc(CN2CCN(C)CC2)o1	

Structure (SMILES)	GI50 (MOLM-13 [1]) [nM]	clearance (Liver microsomes) [mL/min/kg]	further results
CCCNc1nc(NCCc2ccncc2)ncc1-c1nnc(CN(C)C)o1	73	183	Activity (Mus musculus [2]): Non-toxic; T/C (MOLM-13 [3]): 0.45
CCNc1nc(NCCc2ccncc2)ncc1-c1nnc(CN2C[C@@H](C)N[C@@H](C)C2)o1	94	13.3	Activity (MOLM-13 [5]): Dose-dependent effect; Activity (Mus musculus [6]): Non-toxic; Ratio (MOLM-13 [7]): 1.39; Activity (Mus musculus [2]): Non-toxic; GI50 [8]: 74 nM; T/C (MOLM-13 [9]): 0.014; GI50 [10]: 48 nM; Activity (MOLM-13 [11]): Dose-dependent effect; T/C (MOLM-13 [3]): 0.2; Ratio (MOLM-13 [12]): 0.12; GI50 [13]: > 10000 nM; Activity (Mus musculus [14]): Non-toxic
CCCNc1nc(NCCc2ccncc2)ncc1-c1nnc(CN2CCNCC2)o1	29	18.3	Activity (MOLM-13 [5]): Dose-dependent effect; Activity (Mus musculus [6]): Non-toxic; Activity (Mus musculus [2]): Non-toxic; Ratio (MOLM-13 [15]): 0.571; Ratio (MOLM-13 [16]): 0.098; Activity (Mus musculus [17]): Non-toxic; T/C (MOLM-13 [18]): 0.006; GI50 [8]: 74 nM; T/C (MOLM-13 [9]): 0.1; GI50 [10]: 65 nM; Activity (MOLM-13 [11]): Dose-dependent effect; GI50 [13]: 9110 nM; Activity (Mus musculus [14]): Non-toxic
CCCNc1nc(NCCc2ccncc2)ncc1-c1nnc(C2CC2)o1	36	217	Activity [19]: Unstable; Activity (Mus musculus [2]): Non-toxic; GI50 [8]: 36 nM; IC50 [4]: 4.9 nM; T/C (MOLM-13 [9]): 0.34; GI50 [10]: 52 nM; T/C (MOLM-13 [3]): 0.47; GI50 [13]: 4320 nM; Activity (Mus musculus [14]): Non-toxic
CCCNc1nc(NCCc2ccncc2)ncc1-c1nnc(CN2CCN(C)CC2)o1	19	81.7	Activity (Mus musculus [2]): Non-toxic; GI50 [8]: 37 nM; GI50 [10]: 31 nM; GI50 [13]: > 10000 nM; Activity (Mus musculus [14]): Non-toxic
CCNc1nc(NCCc2ccncc2)ncc1-c1nnc(CN2CCN(C)CC2)o1	102	45	Activity (Mus musculus [2]): Non-toxic; GI50 [8]: 114 nM; GI50 [10]: 63 nM; T/C (MOLM-13 [3]): 0.24; GI50 [13]: > 10000 nM; Activity (Mus musculus [14]): Non-toxic
